Data reported in ChEMBL document CHEMBL1122607, “Heterocyclic analogues of chlorcyclizine with potent hypolipidemic activity” (J Med Chem, 1984).

Assays:
Rattus norvegicus [1] = assay: Minimum effective dose (MED) is the dose (mg/kg)that cause significant reduction in serum cholesterol of 30% compared to concurrent controls.; format: functional; set-up: unit: mg/kg
Procedure, shortened: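 MED was calculated from the log dose/response curve as the dose giving a statistically significant 30% fall in serum cholesterol versus concurrent controls. Measured in the 3-day oral cholesterol-fed rat screen, or in a 2-week test: groups of eight young male Wistar rats on cholesterol/cholic acid-supplemented or normal diet, dosed orally by gavage daily for 14 days, vehicle 0.5% tragacanth mucilage.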

Rattus norvegicus [2] = assay: Hypolipidemic activity was measured as reduction in rat serum cholesterol after oral administration in male Wistar rats at 100 mg/(kg day); format: functional
Procedure, shortened: (§1)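 Cholesterol-fed rats given the test compound orally by gavage on the last 3 days, with controls receiving vehicle (0.5% tragacanth mucilage). After overnight starvation, rats were killed under CO2 3 h after the last dose and bled by cardiac puncture. Serum cholesterol and triglyceride were measured by autoanalyzer and expressed as percentage reduction from control levels, with Student's t test.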

Rattus norvegicus [3] = assay: Hypolipidemic activity was measured as reduction in rat serum cholesterol after oral administration in male Wistar rats at 3 mg / (kg day); format: functional; procedure, shortened: as §1
Rattus norvegicus [4] = assay: Hypolipidemic activity was measured as reduction in rat serum cholesterol after oral administration in male Wistar rats at 30 mg / (kg day); format: functional; procedure, shortened: as §1
Rattus norvegicus [5] = assay: Hypolipidemic activity was measured as reduction in rat serum triglyceride after oral administration in male Wistar rats at 1 mg / (kg day); format: functional; procedure, shortened: as §1
Rattus norvegicus [6] = assay: Hypolipidemic activity was measured as reduction in rat serum triglyceride after oral administration in male Wistar rats at 10 mg / (kg day); format: functional; procedure, shortened: as §1
Rattus norvegicus [7] = assay: Hypolipidemic activity was measured as reduction in rat serum triglyceride after oral administration in male Wistar rats at 3 mg / (kg day); format: functional; procedure, shortened: as §1
Rattus norvegicus [8] = assay: Hypolipidemic activity was measured as reduction in rat serum triglyceride after oral administration in male Wistar rats at 30 mg / (kg day); format: functional; procedure, shortened: as §1
Rattus norvegicus [9] = assay: Hypolipidemic activity was measured as reduction in rat serum cholesterol after oral administration in male Wistar rats at 1 mg / (kg day); format: functional; procedure, shortened: as §1
Rattus norvegicus [10] = assay: Hypolipidemic activity was measured as reduction in rat serum cholesterol after oral administration in male Wistar rats at 10 mg / (kg day); format: functional; procedure, shortened: as §1
[11] = The therapeutic safety margin (TSM) is the ratio of the minimum lethal dose (mg/kg)to the MED; format: ADME, organism-based; settings: in vivo
Procedure, shortened: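 Young male Wistar rats, eight per group, on cholesterol/cholic acid-supplemented or normal diet; graded oral gavage doses daily for 14 days; vehicle controls (0.5% tragacanth mucilage). Mortalities recorded to give the minimum lethal daily dose. After overnight fasting, serum cholesterol assayed by autoanalyzer. MED is the dose giving a significant (t test) 30% cholesterol fall, from the log dose/response curve. TSM = minimum lethal dose/MED.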

Rattus norvegicus [12] = assay: Hypolipidemic activity was measured as reduction in rat serum triglyceride after oral administration in male Wistar rats at 100 mg / (kg day); format: functional; procedure, shortened: as §1
Rattus norvegicus [13] = assay: Hypolipidemic activity was measured as reduction in rat serum cholesterol after oral administration in male Wistar rats at 200 mg / (kg day); format: functional; procedure, shortened: as §1
Rattus norvegicus [14] = assay: Hypolipidemic activity was measured as reduction in rat serum triglyceride after oral administration in male Wistar rats at 200 mg / (kg day); format: functional; procedure, shortened: as §1
Rattus norvegicus [15] = assay: Hypolipidemic activity was measured as reduction in rat serum triglyceride after oral administration in male Wistar rats at 50 mg / (kg day); format: functional; procedure, shortened: as §1
Rattus norvegicus [16] = assay: Hypolipidemic activity was measured as reduction in rat serum cholesterol after oral administration in male Wistar rats at 50 mg / (kg day); format: functional; procedure, shortened: as §1
Rattus norvegicus [17] = assay: Hypolipidemic activity was measured as reduction in rat serum cholesterol after oral administration in male Wistar rats at 20 mg / (kg day); format: functional; procedure, shortened: as §1
Rattus norvegicus [18] = assay: Hypolipidemic activity was measured as reduction in rat serum triglyceride after oral administration in male Wistar rats at 20 mg / (kg day); format: functional; procedure, shortened: as §1

| SMILES | MED (Rattus norvegicus [1]) | Reduction (Rattus norvegicus [2]) | Reduction (Rattus norvegicus [3]) | Reduction (Rattus norvegicus [4]) | Reduction (Rattus norvegicus [5]) | Reduction (Rattus norvegicus [6]) | Reduction (Rattus norvegicus [7]) | Reduction (Rattus norvegicus [8]) | Reduction (Rattus norvegicus [9]) | Reduction (Rattus norvegicus [10]) | therapeutic safety margin (minimum lethal dose / MED) [11] | Reduction (Rattus norvegicus [12]) | Reduction (Rattus norvegicus [13]) | Reduction (Rattus norvegicus [14]) | Reduction (Rattus norvegicus [15]) | Reduction (Rattus norvegicus [16]) | Reduction (Rattus norvegicus [17]) | Reduction (Rattus norvegicus [18]) |
| --- | --- | --- | --- | --- | --- | --- | --- | --- | --- | --- | --- | --- | --- | --- | --- | --- | --- | --- |
| Cc1cnsc1C(c1ccc(C(C)C)cc1)N1CCN(CCO)CC1 (centres undefined) | 3 | 87% | 30% | 82% | 3% | 48% | 8% | 69% | 10% | 69% | 30 | 97% |  |  |  |  |  |  |
| Cc1ccc(C(c2cc(C)ns2)N2CCN(C)CC2)c(C)c1 (centres undefined) |  |  |  | 1% |  |  |  | 31% |  |  |  |  | 56% | 52% |  |  |  |  |
| Cc1ccccc1C(c1c(C)noc1C)N1CCN(C)CC1 (centres undefined) |  | 80% |  | 28% |  |  |  | 21% |  |  |  | 75% | 88% | 84% |  |  |  |  |
| CC(C)COc1ccccc1C(c1ccns1)N1CCN(C)CC1 (centres undefined) | 18 |  |  | 49% |  | 15% |  | 50% |  | 1% |  |  | 85% | 85% |  |  |  |  |
| Cc1cc(C(c2ccc(C(C)C)cc2)N2CCN(C)CC2)sn1 (centres undefined) | 9 | 63% | 16% |  |  |  |  |  |  | 28% | 15 | 85% |  |  | 72% | 45% |  |  |
| Cc1cc(C(c2ccccc2Cl)N2CCN(C)CC2)sn1 (centres undefined) | 30 | 61% |  |  |  |  |  |  |  |  | 15 | 44% |  |  | 50% | 63% | 16% | 8% |
| CN1CCN(C(c2ccns2)c2ccccc2Cl)CC1 (centres undefined) | 10 | 67% |  |  |  | 12% |  |  |  | 31% | 5 | 52% |  |  |  |  | 43% | 15% |
| Cc1cnsc1C(c1ccc(C(C)C)cc1)N1CCN(CC(C)O)CC1 (centres undefined) | 5 | 64% | 8% | 50% |  | 22% | 22% | 65% |  | 45% | 12 | 81% |  |  |  |  |  |  |
| Cc1cnsc1C(c1ccc(C(C)C)cc1)N1CCN(CCCO)CC1 (centres undefined) | 5 | 80% | 19% | 75% |  | 48% | 17% | 55% |  | 63% | 20 | 78% |  |  |  |  |  |  |
| Cc1ccc(C(c2ccns2)N2CCN(C)CC2)cc1 (centres undefined) |  |  |  | 4% |  |  |  | 9% |  |  |  |  | 30% | 36% |  |  |  |  |
| CCCc1ccc(C(c2ccns2)N2CCN(C)CC2)cc1 (centres undefined) | 3 |  | 31% | 65% |  | 7% | 18% | 34% |  | 48% | 20 |  | 82% | 86% |  |  |  |  |
| Cc1noc(C)c1C(=C1CCNCC1)c1ccc(C(C)C)cc1 |  | 89% | 44% | 83% | 41% | 46% | 6% | 83% | 6% | 65% |  | 89% |  |  |  |  |  |  |
| CCCCc1ccc(C(c2cc(C)ns2)N2CCN(C)CC2)cc1 (centres undefined) |  |  |  |  |  |  |  |  |  |  |  |  | 75% | 66% | 25% | 45% |  |  |
| Cc1cc(C(c2ccc(C(C)C)cc2)N2CCNCC2)sn1 (stereo in doubt; 33) | 8 |  | 2% | 67% |  | 38% | 26% | 66% |  | 43% | < 10 |  |  |  |  |  |  |  |
